Assay outcomes as filed in PubChem.
An excerpt weighted towards active compounds, which were near 4.1% of everything screened.
KCNQ1 block = inhibitors of human KCNQ1 potassium channel. CHO-K1 KCNQ1, FluxOR thallium flux fluorescence; hits give high values. actives 1.3% (n = 310,000). P51787. B-score at 10 µM. AID 2642;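 active = compounds whose thallium flux B-score, printed positive for inhibition, exceeds three library SD while starting fluorescence stays within three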;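 note: channel opened by potassium depolarization with thallium stimulus after 20 min compound exposure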
hERG rescue = shields human hERG channel from block by proarrhythmic agents. AID 1511. activation (rescue from dofetilide block), less the hit threshold, % at 10 µM. CHO-hERG, FluxOR thallium flux, dofetilide IC70 present. actives 0.51% (n = 310,000);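 active = activation above the mean of controls blocked by dofetilide plus 5 SD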;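 note: thallium influx through hERG after potassium depolarization seen as dye fluorescence rise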
KCNQ1 act = human KCNQ1 channel potentiation or activation | P51787 | CHO-K1 KCNQ1, thallium flux FluxOR fluorescence; hits give high values | B-score at 10 µM | actives 0.35% (n = 310,000) | AID 2648;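 active = fluorescence ratio B-score, a plate-corrected score, at least three library SD, with initial intensity B-score within 5 SD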
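assay system = KCNQ1-transfected CHO-K1 cells | medium = assay buffer with matched DMSO | probe or stimulus = depolarizing K+/Tl+ stimulus, K2SO4 and Tl2SO4 each 12.5 mM in 5x stock | dosing = single dose | incubation = dye 90 min, compound 20 min, room temperature | detection = kinetic FluxOR fluorescence, 10 s baseline plus 110 s post-stimulus | evaluation = ratio B score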
KCNK3 inh = human KCNK3 channel inhibition, primary screen; O14649; CHO-KCNK3 thallium flux, FluxOR fluorescence; hits give low values; B-score at 10 µM; actives 0.84% (n = 340,000); AID 602410;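 active = B-score under library mean minus 4 SD, starting fluorescence ratio at most library mean plus 5 SD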;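 note: more negative B-score means stronger inhibition of thallium flux through KCNK3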
KCC2 mod = modulates chloride dependent transport by human KCC2; KCC2 cells, thallium flux FluoZin-2 fluorescence; B-score of Tl+ flux slope (higher = more flux/activation; lower = inhibition) at 10 µM; actives 2.2% (n = 190,000); AID 1456;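 active = thallium flux slope and its plate-corrected score both differing from the plate sample mean at a set confidence after two filtering rounds, in either direction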;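 note: slope of fluorescence scaled to starting intensity during 10 to 20 s after thallium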
Target sequence (Q9H2X9 whole entry, looked up): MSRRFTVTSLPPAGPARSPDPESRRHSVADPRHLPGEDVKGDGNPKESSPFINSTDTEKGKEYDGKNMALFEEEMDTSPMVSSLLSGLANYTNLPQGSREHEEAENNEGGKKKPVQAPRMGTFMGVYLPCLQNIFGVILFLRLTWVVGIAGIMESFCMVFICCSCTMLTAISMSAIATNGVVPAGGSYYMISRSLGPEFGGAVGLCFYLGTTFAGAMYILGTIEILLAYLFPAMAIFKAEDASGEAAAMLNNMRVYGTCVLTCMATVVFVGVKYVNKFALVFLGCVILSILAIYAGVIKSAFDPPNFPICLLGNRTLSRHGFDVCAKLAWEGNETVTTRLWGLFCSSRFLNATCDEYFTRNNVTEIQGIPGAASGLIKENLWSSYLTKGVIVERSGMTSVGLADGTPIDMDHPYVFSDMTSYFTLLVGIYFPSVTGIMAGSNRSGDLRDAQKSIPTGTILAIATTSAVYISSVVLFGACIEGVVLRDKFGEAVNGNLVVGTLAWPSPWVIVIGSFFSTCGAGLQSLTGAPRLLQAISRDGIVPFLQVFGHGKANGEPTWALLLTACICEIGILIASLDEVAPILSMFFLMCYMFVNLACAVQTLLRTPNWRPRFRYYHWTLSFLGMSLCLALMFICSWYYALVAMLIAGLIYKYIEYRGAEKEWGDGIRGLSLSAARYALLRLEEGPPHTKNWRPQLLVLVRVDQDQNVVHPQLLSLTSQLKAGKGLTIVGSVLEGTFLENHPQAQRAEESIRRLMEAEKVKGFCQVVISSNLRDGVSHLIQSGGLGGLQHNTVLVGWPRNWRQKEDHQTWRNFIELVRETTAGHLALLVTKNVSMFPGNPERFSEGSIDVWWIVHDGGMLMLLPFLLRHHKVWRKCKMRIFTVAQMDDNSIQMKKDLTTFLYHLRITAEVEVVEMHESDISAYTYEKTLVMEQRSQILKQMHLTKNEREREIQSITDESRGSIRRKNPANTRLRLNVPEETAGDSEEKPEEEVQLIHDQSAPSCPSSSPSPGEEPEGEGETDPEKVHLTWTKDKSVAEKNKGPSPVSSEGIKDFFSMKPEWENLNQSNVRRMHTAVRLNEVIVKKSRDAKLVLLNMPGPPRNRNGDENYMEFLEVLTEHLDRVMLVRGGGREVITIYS
KCNK9 inh = inhibitors of human KCNK9 two-pore domain potassium channel | AID 488922 | actives 1.2% (n = 310,000) | Q9NPC2 | HEK293 KCNK9, FluxOR thallium flux fluorescence; hits give low values | B-score at 10 µM;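 active = ratio B-score over 3 SD below the library mean, with starting fluorescence within 5 SD of its mean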;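 note: negative B-score means less thallium flux so channel inhibition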
KCNK9 block conf = human KCNK9 inhibitor confirmation; shares compounds with KCNK9 inh; HEK293 KCNK9 cells, FluxOR thallium flux fluorescence; inhibition, % at 10 µM; actives 43% (n = 4,900); AID 492992;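 active = thallium signal inhibited by more than 5 SD of the compound-free buffer control wells, on both duplicate plates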;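 note: 0% = assay buffer control wells without compound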
Kir2-1 spec = mouse Kir2.1 off-target activity of KCNK9 modulators; inhibition, % at 10 µM; Kir2.1 cells, FluxOR thallium flux fluorescence; actives 4% (n = 4,900); shares compounds with KCNK9 inh;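 active = thallium signal drop more than 5 SD beyond the mean of the no-compound control wells, seen in both duplicate plates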;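 note: signal is fluorescence rise after thallium addition divided by baseline fluorescence; plate controls were assay buffer only for no effect and full block by chlorpromazine control for full effect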
KCNK9 uninduced = non-induced cell nonspecific activity of KCNK9 modulators; shares compounds with KCNK9 inh; non-induced KCNK9-HEK293, FluxOR thallium flux; inhibition, % at 10 µM; actives 40% (n = 4,900); AID 492997;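 active = thallium signal drop beyond 5 SD of the untreated control mean, on both duplicate plates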;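 note: plate controls were buffer only IC0 wells for no effect and SID17386958 at its maximal inhibitory level for full effect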
KCNK3 inh conf = human KCNK3 channel inhibition, confirmation assay; shares compounds with KCNK3 inh; CHO-KCNK3 thallium flux, FluxOR fluorescence; 0% buffer, 100% carvedilol maximal block; ratio percent of control, % at 10 µM; actives 99% (n = 2,400); AID 651638;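 active = ratio percent of control, averaged over triplicates, above buffer control mean plus 5 SD, cut at about 64% in these data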;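 note: ratio is the fluorescence rise from min to max over baseline after thallium stimulus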
KCNK3 uninduced = KCNK3 inhibitor counter-screen hit in non-induced cells; non-induced KCNK3 parental cells, FluxOR thallium flux; hits give low values; AID 651747; thallium flux ratio (lower = more inhibition) at 10 µM; shares compounds with KCNK3 inh; actives 40% (n = 2,400);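 active = thallium flux ratio, averaged over three wells, more than 5 SD below the buffer control mean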;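 note: host cells are CHO cells without KCNK3 induction; ratio is peak minus trough fluorescence over baseline then normalized to buffer controls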
An asterisk follows results filed as active; i = inactive; . = no result given.

SMILES	KCNQ1 block	hERG rescue	KCNQ1 act	KCNK3 inh	KCC2 mod	KCNK9 inh	KCNK9 block conf	Kir2-1 spec	KCNK9 uninduced	KCNK3 inh conf	KCNK3 uninduced
CCOC(=O)C1CCN(Cc2cn(C)nc2-c2ccc(Oc3ccccc3)cc2)CC1	i	-14.8	i	i	.	i	i	i	i	.	.
C#CCOc1nc(Nc2cccc([N+](=O)[O-])c2)nc(OCC#C)n1	i	-11.7	i	-10.9*	-1.6	-17.7*	51.0%*	i	i	107.0*	i
COc1cccc(COC(=O)C2CCN(S(=O)(=O)c3ccc(C)cc3C)CC2)c1OC	i	-11.9	i	i	.	i	i	i	i	.	.
N#Cc1cccc(C(c2nnnn2C2CCCC2)N2CCC(Cc3ccccc3)CC2)c1 (stereo not drawn)	i	-16.2	i	-11*	-0.826	-12.1*	58.5%*	i	30.0%*	112.0*	0.152*
Cc1cn(C2OC(COC(=O)c3ccccc3)C(OC(=O)c3ccccc3)C2OC(=O)c2ccccc2)c(=O)[nH]c1=O (stereo not drawn)	i	-17.4	i	-11*	-1.88	-10.3*	37.5%*	i	34.5%*	103.0*	0.16*
Cn1ccnc1SCc1ccc(Cl)cc1Cl	i	-8.1	i	i	.	i	.	.	.	.	.
Cc1ccc(Cl)cc1NC(=S)N(Cc1ccco1)C(C)c1cccs1 (stereo not drawn)	i	-8.6	i	-10.9*	0.775	-9.64*	47.0%*	i	37.0%*	124.0*	0.155*
Cc1ccc(/C=C2\SC(=S)N(CCCC(=O)Nc3ccc(O)cc3)C2=O)cc1	i	-11.4	i	i	0.764	i	.	.	.	.	.
Nc1ccn(Cc2cccc(F)c2)n1	i	-22.3	i	i	0.184	i	.	.	.	.	.
CCCCOC(=O)Nc1nnc(SCCOc2ccc(C)cc2)s1	i	-12.7	i	i	-0.478	i	i	i	i	.	.
C/C(=N\N1CCN(C2c3ccccc3-c3ccccc32)CC1)c1cccnc1	i	-6.3	i	i	-0.0106	i	.	.	.	.	.
FC(F)(F)c1nnc(-c2ccccc2)nc1Sc1ccc(Cl)cc1	i	-17.6	i	i	0.301	i	i	i	i	.	.
O=C(Nc1ccc(F)cc1)Nc1cccnc1Cl	i	-1.9	i	i	.	i	.	.	.	.	.
Cc1cc(C)cc(OCC(=O)Nc2cccc(-c3nnc(-c4ccco4)o3)c2)c1	i	-27.6	i	-12.2*	.	-10.2*	44.0%*	i	60.5%*	114.7*	i
Cc1cccc(C)c1NC(=O)c1sccc1SCc1cccc(C(F)(F)F)c1	i	-9.2	i	-9.35*	-0.472	-13.6*	55.5%*	49.0%*	45.0%*	101.0*	0.159*
NC(=O)c1ccc(C(F)(F)F)n(Cc2ccccc2Cl)c1=O	i	-4.6	i	i	-0.697	i	.	.	.	.	.
O=C(O)CN1C(=O)/C(=C\c2cc(Br)ccc2OCc2ccccc2F)SC1=S	i	-9.1	i	i	.	i	i	i	i	.	.
COc1cccc(C(N)=O)c1	i	-2.1	i	i	.	i	.	.	.	.	.
Cc1cc(C)nc(/N=c2/ssnc2Cl)c1	i	-9.0	i	i	0.466	i	i	i	i	.	.
O=c1/c(=C\c2ccc(O)cc2)sc2n1C(c1ccccc1)C(c1ccccc1)=NN=2 (stereo not drawn)	i	-19.6	i	i	-0.236	-12.9*	55.5%*	i	52.0%*	132.3*	0.148*
COC(=O)c1cc2sccc2n1Cc1nc(-c2cccc(Cl)c2)oc1C	i	-1.3	i	-8.7*	-3.03	-8.49*	28.0%*	i	30.5%*	93.3*	i
O=C(c1c(F)cccc1F)N(C1CCCCC1)C1CCCCC1	i	-6.1	i	-12.2*	.	-12*	67.5%*	i	27.5%*	132.7*	0.124*
O=C(Nc1ccc(C(=O)O)cc1)Nc1ccc([N+](=O)[O-])cc1	i	-6.2	i	i	.	i	.	.	.	.	.
CC(=O)c1ccc(S(=O)(=O)NCCC(=O)OC(C)C(=O)Nc2ccc(F)cc2)cc1 (stereo not drawn)	i	-6.2	i	i	.	i	.	.	.	.	.
CC(Oc1ccc(Cl)cc1)c1ccnn1S(=O)(=O)c1ccc(Cl)cc1 (stereo not drawn)	i	-11.8	i	-13.5*	.	-14.9*	58.0%*	44.5%*	58.0%*	113.7*	0.156*
SMILES	KCNQ1 block	hERG rescue	KCNQ1 act	KCNK3 inh	KCC2 mod	KCNK9 inh	KCNK9 block conf	Kir2-1 spec	KCNK9 uninduced	KCNK3 inh conf	KCNK3 uninduced
CC(C)(C)c1ccc(CN2N=C(/C=C/c3ccccc3)CCC2=O)cc1	i	-10.3	i	i	1.75	i	i	i	i	.	.
Cc1ccc(C)c(OCC(=O)OCC(=O)Nc2c(C)nn(-c3ccccc3)c2C)c1	i	-9.9	i	i	.	i	.	.	.	.	.
O=C(Cc1cccs1)Nc1cccc(-c2nnc(-c3ccco3)o2)c1	i	-0.8	i	-10.5*	-0.448	-9.32*	i	i	26.5%*	115.3*	i
CSc1cccc(NC(=O)c2cccc3cccnc23)c1	i	-4.3	i	-9.71*	.	-9.6*	27.5%*	i	31.5%*	88.0*	i
CCOC(=O)/C(C(=O)Nc1ccccc1Cl)=C1/NC(C)(C)Cc2ccccc21	i	-7.3	i	-9.11*	-0.402	-10*	37.5%*	i	40.0%*	116.0*	i
CCOc1ccccc1C(=O)Nc1cccc(-c2nnc(-c3ccccc3)o2)c1	i	-14.4	i	-9.49*	0.00727	-15.5*	45.0%*	i	28.5%*	107.3*	i
O=C(O)Cc1ccc(NC(=O)c2ccc(Cl)c(Cl)c2)cc1	i	-4.5	i	i	-1.54	i	.	.	.	.	.
COc1cccc(C(=O)Nc2nc(-c3ccc4c(c3)OCO4)cs2)c1	i	-16.2	i	-10.4*	.	-8.99*	26.0%*	i	25.5%*	121.3*	0.136*
